A selection: hits, their analogues and other compounds. The true share with any hit is near 1.3%.
TDP2 inh: TDP2 (human) inhibition, absorbance primary screen; recombinant TDP2, T5PNP hydrolysis, p-nitrophenol absorbance 415 nm; inhibition, % at 12.8 µM; 370,000 compounds, 0.34% hits; AID 720702;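 active = inhibition above the mean of all tested compounds plus 3 SD, set per campaign, cut at about 25% in these data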
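System – recombinant human TDP2 · Quantity – TDP2 enzyme at 120 nM final · Doses – single concentration, 12.8 µM nominal, with 1% DMSO · Incubation – 2 h at 37 °C · Measured by – epi absorbance of p-nitrophenol freed from T5PNP by hydrolysis · Read-out – % inhibition relative to enzyme-containing and enzyme-free wells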
CASP6 VEID inh: inhibitors of human caspase-6 | purified caspase-6, Z-VEID-R110 cleavage fluorescence | inhibition, % at 12.5 µM | 350,000 compounds, 0.53% hits | AID 686996;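 active = mean inhibition across replicates at least about 35%, with every replicate also reaching that limit, limit read from the data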
ASAP1 GAP inh: blocks human ASAP1-stimulated Arf1 GTP hydrolysis; 360,000 compounds, 0.19% hits; inhibition, % at 16.5 µM; GDP FP detection; Q9ULH1; in the data active = inhibition above about 25%
Target sequence (Q9ULH1 325-724 limits assumed): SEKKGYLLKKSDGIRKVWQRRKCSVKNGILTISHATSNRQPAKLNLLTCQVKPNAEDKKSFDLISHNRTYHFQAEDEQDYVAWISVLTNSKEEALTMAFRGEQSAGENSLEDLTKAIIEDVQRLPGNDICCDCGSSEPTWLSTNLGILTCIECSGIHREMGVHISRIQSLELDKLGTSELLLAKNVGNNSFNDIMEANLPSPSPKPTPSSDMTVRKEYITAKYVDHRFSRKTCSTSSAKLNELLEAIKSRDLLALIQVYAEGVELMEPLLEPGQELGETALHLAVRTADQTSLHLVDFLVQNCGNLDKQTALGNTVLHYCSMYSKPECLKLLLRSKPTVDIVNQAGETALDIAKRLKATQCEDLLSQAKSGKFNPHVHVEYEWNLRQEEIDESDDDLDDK
LEDGF integ inh: blocks HIV-1 LEDGF/p75-dependent DNA integration; TR-FRET IN-LEDGF/p75 DNA integration, Eu/Cy5; inhibition, % at 3.7 µM; 370,000 compounds, 0.64% hits; AID 743269;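 active = inhibition above the screen-wide mean plus 3 SD, cut at about 13% in these data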;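 also: signal is the Cy5 over europium emission ratio at 671 and 618 nm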
ARFGAP1 inhibitor: inhibits rat ARF GTPase activating protein 1. inhibition, % at 16.5 µM. AID 651572. Arfgap1-stimulated ARF1 GTP hydrolysis, GDP FP detection. 360,000 compounds, 0.26% hits. Q62848;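 active = inhibition above a per-plate limit, mean inhibition of low control wells plus 3 SD, cut at about 25% in these data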
Target sequence (Q62848 1-136 limits assumed): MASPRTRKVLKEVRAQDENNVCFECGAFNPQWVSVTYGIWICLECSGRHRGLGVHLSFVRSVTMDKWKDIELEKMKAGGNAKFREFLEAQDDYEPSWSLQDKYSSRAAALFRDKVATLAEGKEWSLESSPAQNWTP
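Material: rat Arfgap1 catalytic domain, aa 1-136; also added: human ARF1(Δ1-17)-GTP substrate; compound dosing: one concentration, 16.5 µM, DMSO 1.26%; incubation: GTP hydrolysis reaction 2 h at 25 °C; measured by: Tracer-displacement fluorescence polarization with EDTA stop, 620/688 nm; evaluation: % inhibition from polarization; repeats: one replicate per compound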
A number is an active result; - = inactive; . = no result shown.

SMILES	TDP2 inh	CASP6 VEID inh	ASAP1 GAP inh	LEDGF integ inh	ARFGAP1 inhibitor
COc1ccc(CN(C)C(=O)[C@H]2O[C@@H](n3ccc(=O)[nH]c3=O)[C@H](O)[C@@H]2O)cc1OC	-	-	-	-	-
CC1CN(S(=O)(=O)c2ccc(C(=O)Nc3nccs3)cc2)CC(C)O1 (stereo unspecified)	-	-	-	-	-
C=CCn1c(SCCN2CCOCC2)nc2c1c(=O)[nH]c(=O)n2C	-	.	-	-	-
O=C1Nc2cc(C(=O)NCCCN3CCCC3)ccc2S/C1=C/c1cccc(Cl)c1	-	-	-	-	-
C=Cc1c(C)c2cc3[nH]c(cc4nc(cc5nc(cc1[nH]2)C(C)=C5CCC(=O)O)C(CCC(=O)O)=C4C)c(C)c3C=C	-	57	-	85	-
CC1Cc2ccccc2N1CC(=O)Nc1ccc(N2CCOCC2)cc1 (stereo unspecified)	-	-	-	-	-
O=C(Nc1ccc(Cl)cn1)c1cccc2c(Br)cccc12	-	-	-	-	-
O=C(O)C(c1ccccc1)N1C(=O)/C(=C\c2ccc(-c3ccccc3Cl)o2)SC1=S (stereo unspecified)	-	86	-	-	-
O=C(O)c1cccc(Nc2c([N+](=O)[O-])c(=O)oc3ccccc23)c1	-	-	-	-	-
CCC(CO)Oc1cc(NCc2ccccc2)c2ncn(C(C)C)c2c1 (stereo unspecified)	-	-	-	-	-
O=c1cc(OCc2ccccc2)cc[nH]1	-	-	-	24	-
COc1cc(SC)ccc1C(=O)Nc1ccncc1	-	-	-	-	-
O=C1O[C@H](CO)[C@@H](O)[C@H](O)[C@H]1O	-	-	-	-	-
COc1ccc2oc(C(=O)N3CCN(c4ncccn4)CC3)c(C)c2c1	-	36	-	-	-
CC1(C(=O)Nc2ccc3nc[nH]c3c2)CCN1C(=O)Cc1ccc(-c2ccccc2)cc1 (stereo unspecified)	-	-	-	-	-
S=c1[nH]c2cc(Cl)c3cccnc3c2o1	-	51	-	-	-
Cn1c(=O)c2cc(NC(=S)NC3CC3)ccc2n1Cc1ccccc1	-	58.0	-	-	-
COc1ccc(Cc2nnc(SCC(=O)Nc3ccc(C)cc3C)[nH]c2=O)cc1	-	-	-	-	-
COc1cc(NCCCCCCN)c2ncccc2c1OC	52	85	-	40	-
O=S(=O)(c1ccc(F)cc1)c1snnc1-c1ccccc1	-	43	-	-	-
CN1CCN(c2cc(CNC[C@H]3O[C@@H](n4cnc5c(=O)[nH]c(N)nc54)[C@H](O)[C@@H]3O)ccc2F)CC1	-	54	-	-	-
O=C(O)C(c1ccccc1)N1C(=O)/C(=C\c2ccc(-c3ccc(Br)cc3)o2)SC1=S (stereo unspecified)	-	71	-	-	-
COC(=O)c1ccc(CNC(=O)COC(=O)c2ccccc2-c2ccccc2)cc1	-	59	-	-	-
O=c1c2ccccc2[nH]c2ccc(O)cc12	-	38	-	-	-
CCOCCOc1cc(NCc2ccccc2)c2ncn(C(C)C)c2c1	-	41	-	-	-
SMILES	TDP2 inh	CASP6 VEID inh	ASAP1 GAP inh	LEDGF integ inh	ARFGAP1 inhibitor
CC1=C/C(=C\c2ccc(Br)o2)C(=O)O1	-	83	-	-	-
C[C@H]1CCCCO[C@@H](CN(C)S(=O)(=O)c2cn(C)cn2)[C@@H](C)CN([C@@H](C)CO)C(=O)c2cc(NC(=O)NC3CCCCC3)ccc2O1	.	-	.	.	.
CCOc1ccc(-n2c(=S)sc3c(=O)[nH]c(SCC(=O)N4CCC(C)CC4)nc32)cc1	-	42.6	-	-	-
C[C@@H]1CN([C@@H](C)CO)C(=O)c2cc(C#Cc3ccccn3)cnc2O[C@H]1CN(C)Cc1ccncc1	.	-	.	.	.
CCN(CC)C(=O)COc1ccc(/C(C)=N/NC(=O)c2ccccc2O)cc1	-	38	-	-	-
O=C(NNC(=O)c1ccccc1Br)c1ccc2nc[nH]c2c1	-	47	-	-	-
O=C1C(=Cc2cn(-c3ccccc3)nc2-c2ccc(OCc3ccccc3F)cc2)SC(=S)N1CCS(=O)(=O)O	-	75	-	-	-
O=C(/C=C/c1cccnc1)c1ccc(NC(=O)c2cccc(Br)c2)cc1	-	.	25.9	-	-
Cc1c(C(=O)N2CCCC2)oc2ccc(Br)cc12	-	39	-	-	-
COc1ccc(-c2cc(-c3cccs3)c(C#N)c(SCC(=O)NCc3ccccc3OC)n2)cc1	-	.	-	-	-
CCC(=O)Nc1cccc(NC(=S)NC(=O)c2ccccc2Cl)c1	-	.	-	-	-
Cc1c(Br)c(=O)oc2c(Br)c(O)c(O)cc12	-	47	-	-	-
O=C(Nc1nc(-c2ccco2)c(-c2ccco2)s1)c1c(F)cccc1Cl	-	75	-	48	-
CCOc1ccc(C(=O)Nc2cc(-c3nc4ccccc4[nH]3)ccc2C)cc1[N+](=O)[O-]	-	.	-	-	-
Cc1ccc2nsnc2c1N	-	-	-	-	-
C[C@H](N)c1nnc(SCc2c(Cl)cccc2Cl)o1	-	.	-	-	-
COc1cccc(C(=O)NNC(=O)c2sccc2-n2cccc2)c1	-	-	-	-	-
O=c1c(-c2ccc(O)cc2)coc2cc(O)cc(O)c12	-	-	-	-	.
O=C(CCc1ccccc1)N1CCN(C(=O)CCc2ccccc2)CC1	-	-	-	-	-
CS(=O)(=O)N1CCC2(CC1)OCCN2S(=O)(=O)c1ccccc1	-	-	-	-	-
CCOc1cc(/C=C2/NC(=O)NC2=O)cc(Br)c1OCc1ccc(C(=O)O)cc1	-	43	-	-	-
CC(C)=CC(=O)OCC(=O)Nc1ncc(Cl)c(C)c1Cl	-	.	-	-	-
Cc1onc(-c2c(F)cccc2Cl)c1C(=O)OCc1cnc(Cl)s1	-	-	-	-	-
N=c1c(S(=O)(=O)c2ccccc2)cc2c(=O)n3ccccc3nc2n1Cc1ccco1	-	.	-	-	-
COC1=C(Br)C(=O)c2ncccc2C1=O	94	98	47	15	-
COC(=O)c1c(NC(=O)/C=C/C(=O)O)sc(C)c1-c1ccc(C(C)C)cc1	-	37	-	-	-
COc1ccc(Cn2c(C)nc3c(c2=O)c2nc4ccccc4nc2n3Cc2ccco2)cc1	-	-	-	13.5	-
CC(=O)N1CCc2c(sc(NC(=O)CCS(=O)(=O)c3ccc(C)cc3)c2C#N)C1	-	-	-	-	-
CC(=O)Nc1c(O)nc(SCC(=O)Nc2nnc(SCc3ccccc3)s2)[nH]c1=O	-	80	-	-	-

Source: PubChem (several laboratories)
